In brackets after ≈: the same amount, converted by molar mass. Activity calls are given as the source filed them. The calls are words filed in the database; no cut-off is given here.
How the values were obtained:
Staphylococcus aureus [1] = experiment: Antibacterial activity against methicillin-resistant Staphylococcus aureus NRS123 (USA400) after 20 hrs by broth microdilution assay; type: functional
Method in brief: (§1)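 Broth microdilution per CLSI in cation-adjusted Mueller Hinton broth. Compounds serially diluted, in triplicate. Incubation at 37 °C for at least 20 hours. MIC taken as the lowest concentration with no visible bacterial growth.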

Staphylococcus aureus [2] = experiment: Bactericidal activity against methicillin resistant vancomycin-resistant Staphylococcus aureus VRS11a up to 18 hrs by broth microdilution assay; type: functional; settings: read-out: MBC99.9
[3] = Induction of proton motive force collapse in Escherichia coli inverted membrane vesicle in presence of succinate/O2-driven PMF generation system by ACMA-based fluorescence assay; type: functional, cell membranes
Method in brief: (§2)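 E. coli inverted membrane vesicles had proton motive force generated either by ATP or by succinate/O2. PMF collapse was followed as a dose response to give EC50, with CCCP as the reference uncoupler.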

Staphylococcus aureus [4] = experiment: Potency index, ratio of vancomycin MIC to compound MIC for antibacterial activity against vancomycin-resistant Staphylococcus aureus VRS11a; type: functional
Staphylococcus aureus [5] = experiment: Ratio of MBC to MIC for methicillin-resistant Staphylococcus aureus USA300; type: functional
Method in brief: (§3)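 MBC/MIC ratio. […] MBC by plating no-growth wells onto tryptic soy agar at 37 °C for at least 18 h; taken as the concentration giving 99.9% growth inhibition.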

Staphylococcus aureus [6] = experiment: Potency index, ratio of vancomycin MIC to compound MIC for antibacterial activity against vancomycin-resistant Staphylococcus aureus VRS12; type: functional
[7] = Half life in human liver microsomes at 0.1 uM preincubated for 5 mins followed by NDAPH addition measured up to 60 mins by HPLC-MS/MS analysis; settings: 1 h
Staphylococcus aureus [8] = experiment: Inhibition of UPPS/UPPP in vancomycin-resistant Staphylococcus aureus VRS10 assessed as potentiation of vancomycin-induced antibacterial activity by measuring fold reduction in vancomycin MIC at 0.5 times MIC preincubated for 30 mins followed by vancomycin addition measured after 20 to 22 hrs by broth microdilution assay relative to control
Method in brief: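 VRS10 suspension pre-exposed to compound at ½ × MIC for 30 min at room temperature. […] Incubation at 37 °C for 20–22 h before the MIC was read; untreated bacteria served as control.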

[9] = Terminal phase volume of distribution in Sprague-Dawley rat at 2 uM administered as single iv bolus dose by LC-MS/MS analysis; type: ADME, organism-based; settings: in vivo, read-out: Vbeta
Method in brief: (§4)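 Male naïve Sprague-Dawley rats (three animals) received an IV bolus of a 2 μM solution. EDTA-K2 blood was sampled over 12 h post dose. Plasma was protein-precipitated with acetonitrile and quantified by LC/MS/MS. Parameters came from two-compartmental pharmacokinetic analysis.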

Staphylococcus aureus [10] = experiment: Ratio of MBC to MIC for methicillin-resistant Staphylococcus aureus NRS107; type: functional; method in brief: as §3
J774 = experiment: Cytotoxicity against mouse J774 cells assessed as reduction in cell viability up to 8 ug/ml after 24 hrs by MTS assay; type: cell-based; settings: j774, 24 h
Method in brief: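 J774 murine macrophages were grown in DMEM with 10% FBS at 37 °C, 5% CO2. Compounds were tested at 8, 16 and 32 μg/mL in triplicate for 24 h, with a DMSO-matched control. MTS was added for 4 h and absorbance read at 490 nm. Viability is given as % of DMSO control (mean ± SD); Student t-test with Holm-Sidak test.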

Staphylococcus aureus [11] = experiment: Antibacterial activity against methicillin-resistant Staphylococcus aureus NRS119 after 20 hrs by broth microdilution assay; type: functional; settings: NRS119, 20 h; method in brief: as §1
Mus musculus = experiment: Induction of inflammation in Balb/c mouse infected with methicillin-resistant Staphylococcus aureus USA300 assessed as swelling around wounded skin area at 2% administered topically twice daily for 5 consecutive days measured 12 hrs post last dose; type: organism-based; settings: in vivo, topical_or_ocular
Method in brief: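 Female Balb/c mice, 8 weeks old, n=5 per group. Intradermal injection of 40 μL of 1.32×10^9 CFU/mL USA300; a wound formed by ~66 h. Treated topically with a 2% suspension in petroleum jelly twice daily for 5 days; the vehicle group served as control. Wounds excised 12 h after the last dose, homogenized in PBS and plated on mannitol salt agar; sites also observed for redness and swelling.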

[12] = target: T1, Undecaprenyl-diphosphatase (Escherichia coli (strain K12), UniProt P60932); experiment: Inhibition of Escherichia coli UPPP expressed in Escherichia coli C41(DE3) using FPP as substrate preincubated for 15 mins followed by substrate addition measured after 20 mins by malachite green assay
T1 sequence (P60932 whole entry): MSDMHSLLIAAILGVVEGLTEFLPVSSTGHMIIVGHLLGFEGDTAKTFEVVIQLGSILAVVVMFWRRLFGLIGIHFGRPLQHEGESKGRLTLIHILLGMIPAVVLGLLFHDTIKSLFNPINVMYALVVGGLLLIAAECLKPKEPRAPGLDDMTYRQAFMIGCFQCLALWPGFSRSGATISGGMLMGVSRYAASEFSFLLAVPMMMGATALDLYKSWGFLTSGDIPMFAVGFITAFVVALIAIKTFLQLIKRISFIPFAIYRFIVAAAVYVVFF

Staphylococcus aureus [13] = experiment: Ratio of MBC to MIC for vancomycin-resistant Staphylococcus aureus VRS11a; type: functional; method in brief: as §3
[14] = target: T2, Ditrans,polycis-undecaprenyl-diphosphate synthase ((2E,6E)-farnesyl-diphosphate specific) (Escherichia coli (strain K12), UniProt P60472); experiment: Inhibition of Escherichia coli UPPS using IPP and FPP as substrate preincubated for 30 mins followed by substrate addition measured after 20 mins by malachite green phosphate assay
T2 sequence (P60472 whole entry): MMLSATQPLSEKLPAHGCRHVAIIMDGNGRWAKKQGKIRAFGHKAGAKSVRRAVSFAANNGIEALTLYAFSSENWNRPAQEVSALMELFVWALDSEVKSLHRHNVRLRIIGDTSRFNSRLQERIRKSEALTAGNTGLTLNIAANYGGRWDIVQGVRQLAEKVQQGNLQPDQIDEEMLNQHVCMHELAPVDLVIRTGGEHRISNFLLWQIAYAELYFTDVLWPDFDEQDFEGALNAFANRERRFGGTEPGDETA

Staphylococcus aureus [15] = experiment: Bactericidal activity against methicillin resistant vancomycin-resistant Staphylococcus aureus VRS10 up to 18 hrs by broth microdilution assay; type: functional; settings: VRS10, 18 h, read-out: MBC99.9
[16] = Induction of proton motive force collapse in Escherichia coli inverted membrane vesicle in presence of ATP-driven PMF generation system by ACMA-based fluorescence assay; type: functional, cell membranes; method in brief: as §2
Rattus norvegicus = experiment: Volume of distribution at steady state in Sprague-Dawley rat at 2 uM administered as single iv bolus dose by LC-MS/MS analysis; type: ADME, organism-based; settings: in vivo; method in brief: as §4
Staphylococcus aureus [17] = experiment: Bactericidal activity against methicillin-resistant Staphylococcus aureus NRS107 up to 18 hrs by broth microdilution assay; type: functional; settings: NRS107, 18 h, read-out: MBC99.9
Staphylococcus aureus [18] = experiment: Antibacterial activity against methicillin-resistant Staphylococcus aureus NRS123 (USA400) infected in mouse J774 cells at 8 ug/ml after 24 hrs; type: functional, organism-based
Method in brief: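 J774 macrophages grown in DMEM with 10% FBS at 37 °C, 5% CO2. Infected with USA400 at MOI ~100:1 for 1 h, then washed with gentamicin 50 μg/mL. Treated in triplicate wells for 24 h, washed with gentamicin again and lysed with 0.1% Triton X-100. Lysate plated on tryptic soy agar for 18–22 h; CFU/mL counted.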

[19] = Selectivity index, ratio of toxic concentration for human HRT18 cells to MIC for methicillin-resistant Staphylococcus aureus; type: toxicity; settings: read-out: Selectivity Index

## C/C(=N\NC(=N)N)c1sc(-c2ccc(C#CC3CC3)cc2)nc1C
Staphylococcus aureus [1]
  MIC: 2 µg/mL (≈ 5.93 µM)
Staphylococcus aureus [2]
  MBC: 2 µg/mL (≈ 5.93 µM)
[3]
  EC50: 28 µM
Staphylococcus aureus [4]
  Ratio: >100
Staphylococcus aureus [5]
  Ratio: <=3
Staphylococcus aureus [6]
  Ratio: 8
[7]
  t1/2: 292 min
Staphylococcus aureus [8]
  fold change (FC): 512
[9]
  Vd at 2 µM: 18.5 L
Staphylococcus aureus [10]
  Ratio: <=3
J774
  Activity: Non-Toxic
Staphylococcus aureus [11]
  MIC: 2 µg/mL (≈ 5.93 µM)
Mus musculus
  Activity: Non-Toxic
[12]
  IC50: 8.1 µM
Staphylococcus aureus [13]
  Ratio: <=3
[14]
  IC50: 38 µM
Staphylococcus aureus [15]
  MBC: 4 µg/mL (≈ 11.9 µM)
[16]
  EC50: 24 µM
Rattus norvegicus
  Vdss: 5.51 L
Staphylococcus aureus [17]
  MBC: 2 µg/mL (≈ 5.93 µM)
Staphylococcus aureus [18]
  Activity: inactive
[19]
  selectivity ratio: 7 to 31

— ChEMBL document CHEMBL4196022, “Alkynyl-containing phenylthiazoles: Systemically active antibacterial agents effective against methicillin-resistant Staphylococcus aureus (MRSA)” (Eur J Med Chem, 2018)
